Measured values: ChEMBL document CHEMBL3085769, “Synthesis and evaluation of a (18)F-labeled diarylpyrazole glycoconjugate for the imaging of NTS1-positive tumors” (J Med Chem, 2013)
Calls of active or inactive are those of the source. No cut-off for these calls is given here.

Tests used:
[1] = biological target: Neurotensin receptor type 1 (Homo sapiens, UniProt P30989); assay: Displacement of [3H]neurotensin from human NTS1 receptor expressed in CHO cells; type: cell-based
[2] = biological target: Neurotensin receptor type 2 (Homo sapiens, UniProt O95665); assay: Displacement of [3H]NT(8 to 13) from human NTS2 receptor expressed in HEK293 cells; type: cell-based
[3] = tested on: Nucleic Acid; assay: Ratio of drug uptake in tumor to blood of athymic nude mouse xenografted with human HT-29 cells at 4 to 8 MBq, iv after 10 to 60 mins by gamma-counting analysis; type: ADME, organism-based; conditions: tumour
Procedure, shortened: (§1)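 [18F]-labelled tracer (radiochemical purity >99% by radio-HPLC) injected into nude mice bearing HT29 xenografts with 7–10 mm tumour diameter. Organ and tumour uptake were measured as % ID/g at 10, 30 and 60 min post-injection. Tumour-to-organ ratios were derived from these values and reported as mean ± SD of two animals.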

[4] = tested on: Tumour; assay: Drug uptake in tumor of athymic nude mouse xenografted with human HT-29 cells at 4 to 8 MBq, iv after 10 mins by gamma-counting analysis; type: ADME, organism-based, Neoplasm; conditions: in vivo
Procedure, shortened: (§2)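 Biodistribution in nude mice carrying HT29 xenografts with 7–10 mm tumor diameter. Tissues were sampled at 10, 30 and 60 min post-injection. Uptake is expressed as % ID/g, and tumor-to-organ ratios were also calculated. Values are mean ± SD from two animals.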

[5] = tested on: Nucleic Acid; assay: Ratio of drug uptake in tumor to kidney of athymic nude mouse transfected with human HT-29 cells at 4 to 8 MBq, iv after 60 mins by gamma-counting analysis; type: ADME, organism-based; conditions: in vivo, 1 h; procedure, shortened: as §1
[6] = Metabolic stability in blood of athymic nude mouse xenografted with human HT-29 cells at 4 to 8 MBq, iv after 30 mins by radio-HPLC analysis; type: ADME, organism-based; conditions: read-out: Stability
Procedure, shortened: (§3)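 Blood samples were taken from HT29 xenografted nude mice at 10 and 30 min post-injection. Intact tracer was quantified by radio-HPLC. Radiochemical purity of the injected tracer was above 99% by radio-HPLC.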

[7] = tested on: Kidney; assay: Drug uptake in kidney of athymic nude mouse xenografted with human HT-29 cells at 4 to 8 MBq, iv after 10 to 60 mins by gamma-counting analysis; type: ADME, organism-based; conditions: in vivo; procedure, shortened: as §2
[8] = tested on: Tumour; assay: Drug uptake in tumor of athymic nude mouse xenografted with human HT-29 cells at 4 to 8 MBq, iv after 60 mins by gamma-counting analysis; type: ADME, organism-based, Neoplasm; conditions: in vivo, 1 h; procedure, shortened: as §2
[9] = tested on: Serum; assay: Metabolic stability in human serum after 5 to 180 mins by radio-HPLC analysis; type: ADME, cell-free
[10] = Metabolic stability in blood of athymic nude mouse transfected with human HT-29 cells at 4 to 8 MBq, iv after 10 mins by radio-HPLC analysis; type: ADME, organism-based; conditions: read-out: Stability; procedure, shortened: as §3
[11] = tested on: Liver; assay: Drug uptake in liver of athymic nude mouse transfected with human HT-29 cells at 4 to 8 MBq, iv after 10 to 60 mins by gamma-counting analysis; type: ADME, organism-based; conditions: in vivo; procedure, shortened: as §2
[12] = Octanol-water partition coefficient, log D of the compound at pH 7.4 by gamma-counting analysis; type: physicochemical
[13] = tested on: Blood; assay: Drug uptake in blood of athymic nude mouse transfected with human HT-29 cells at 4 to 8 MBq, iv after 10 to 60 mins by gamma-counting analysis; type: ADME, organism-based; conditions: in vivo; procedure, shortened: as §2
[14] = tested on: Brain; assay: Drug uptake in Sprague-Dawley rat brain by autoradiography; type: ADME, tissue-based; conditions: in vivo
[15] = tested on: Tumour; assay: Drug uptake in tumor of athymic nude mouse transfected with human HT-29 cells at 1 to 3 MBq, iv after 45 to 65 mins by PET imaging analysis in presence of SR142948A; type: ADME, organism-based, Neoplasm; conditions: in vivo
Procedure, shortened: (§4)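 Small-animal PET of HT29 xenografted nude mice (tumor diameter 7–10 mm), with images taken 45–65 min post-injection. Tumor uptake was quantified by μPET as % ID/g. For blocking, 3 mg/kg of the […] NTS1 ligand SR142948A was co-injected with the tracer. Values are mean ± SEM from 4 animals.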

[16] = tested on: Tumour; assay: Drug uptake in tumor of athymic nude mouse transfected with human HT-29 cells at 1 to 3 MBq, iv after 45 to 65 mins by PET imaging analysis; type: ADME, organism-based, Neoplasm; conditions: in vivo; procedure, shortened: as §4
[17] = biological target: Neurotensin receptor type 1 (Rattus norvegicus) (UniProt P20789); assay: Binding affinity to NTS1 receptor in Sprague-Dawley rat brain at 10 MBq after 60 mins by autoradiography in presence of neurotensin; conditions: 10 M, tested as the 18F-labelled form
[18] = biological target: Neurotensin receptor type 1 (Rattus norvegicus) (UniProt P20789); assay: Binding affinity to NTS1 receptor in Sprague-Dawley rat brain at 10 MBq after 60 mins by autoradiography; conditions: 10 M, tested as the 18F-labelled form
[19] = biological target: Neurotensin receptor type 1 (Rattus norvegicus) (UniProt P20789); assay: Binding affinity to NTS1 receptor in Sprague-Dawley rat brain at 10 MBq after 60 mins by autoradiography in presence of H-Arg-Arg-Pro-N-h-Tyr-Ile-Leu-OH; conditions: 10 M, tested as the 18F-labelled form
[20] = biological target: T1, Neurotensin receptor type 2 (Rattus norvegicus) (UniProt Q63384); assay: Binding affinity to NTS2 receptor in Sprague-Dawley rat brain cortex at 10 MBq after 60 mins by autoradiography in presence of H-Arg-Arg-Pro-N-h-Tyr-Ile-Leu-OH; conditions: 10 M, tested as the 18F-labelled form
T1 sequence (whole entry): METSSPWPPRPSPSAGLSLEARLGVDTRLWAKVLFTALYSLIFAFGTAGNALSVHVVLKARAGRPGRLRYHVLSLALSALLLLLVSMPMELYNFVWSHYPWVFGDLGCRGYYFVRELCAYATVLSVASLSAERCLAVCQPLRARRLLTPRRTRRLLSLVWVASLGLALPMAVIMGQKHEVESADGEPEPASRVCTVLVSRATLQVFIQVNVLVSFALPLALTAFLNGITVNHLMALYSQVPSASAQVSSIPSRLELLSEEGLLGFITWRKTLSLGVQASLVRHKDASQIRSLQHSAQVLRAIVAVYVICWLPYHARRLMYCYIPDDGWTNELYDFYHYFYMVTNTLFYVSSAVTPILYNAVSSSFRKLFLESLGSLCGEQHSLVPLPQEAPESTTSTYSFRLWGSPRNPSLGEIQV

Sequence of Neurotensin receptor type 1 (Rattus norvegicus) (P20789 whole entry): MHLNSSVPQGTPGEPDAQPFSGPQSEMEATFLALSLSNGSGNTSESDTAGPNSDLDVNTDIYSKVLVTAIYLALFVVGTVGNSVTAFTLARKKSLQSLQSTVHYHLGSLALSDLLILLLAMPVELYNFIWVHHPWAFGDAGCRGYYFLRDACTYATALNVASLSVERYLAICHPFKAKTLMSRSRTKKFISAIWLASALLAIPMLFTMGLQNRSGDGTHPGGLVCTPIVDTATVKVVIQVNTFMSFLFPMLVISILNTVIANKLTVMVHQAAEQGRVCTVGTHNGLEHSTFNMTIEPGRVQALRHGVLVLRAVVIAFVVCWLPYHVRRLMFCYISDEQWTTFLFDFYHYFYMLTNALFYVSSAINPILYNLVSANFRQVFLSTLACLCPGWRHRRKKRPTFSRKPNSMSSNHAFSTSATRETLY
Sequence of Neurotensin receptor type 1 (P30989 whole entry): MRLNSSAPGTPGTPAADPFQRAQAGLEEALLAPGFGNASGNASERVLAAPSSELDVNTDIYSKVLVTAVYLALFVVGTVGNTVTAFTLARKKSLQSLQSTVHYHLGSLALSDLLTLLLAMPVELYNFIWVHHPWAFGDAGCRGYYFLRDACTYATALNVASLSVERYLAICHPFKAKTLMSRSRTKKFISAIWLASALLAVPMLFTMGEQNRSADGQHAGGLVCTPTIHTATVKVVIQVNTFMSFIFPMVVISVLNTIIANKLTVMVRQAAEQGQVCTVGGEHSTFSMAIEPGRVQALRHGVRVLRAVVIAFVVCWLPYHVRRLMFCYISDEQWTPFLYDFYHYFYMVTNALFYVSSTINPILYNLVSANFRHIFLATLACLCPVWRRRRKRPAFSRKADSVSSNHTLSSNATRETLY
Sequence of Neurotensin receptor type 2 (O95665 whole entry): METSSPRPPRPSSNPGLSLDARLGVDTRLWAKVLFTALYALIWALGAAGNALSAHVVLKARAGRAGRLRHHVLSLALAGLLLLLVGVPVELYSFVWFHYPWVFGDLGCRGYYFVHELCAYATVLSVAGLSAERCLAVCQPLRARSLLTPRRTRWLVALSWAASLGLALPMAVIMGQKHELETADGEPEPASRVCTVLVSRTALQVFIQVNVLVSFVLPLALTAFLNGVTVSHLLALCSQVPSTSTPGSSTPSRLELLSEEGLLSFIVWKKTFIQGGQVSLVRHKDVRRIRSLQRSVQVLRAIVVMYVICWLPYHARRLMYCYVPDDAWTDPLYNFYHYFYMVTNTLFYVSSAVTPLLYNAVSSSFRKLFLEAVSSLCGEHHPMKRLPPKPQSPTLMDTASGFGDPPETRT

Row | Structure (SMILES) | Ki [1] | Ki [2] | Ratio [3] | Drug uptake [4] | Ratio [5] | remaining at 0.5 h [6] | Drug uptake [7] | Drug uptake [8] | Stability [9] | remaining at 10 min [10] | Drug uptake [11] | logD [12] | Drug uptake [13] | Drug uptake [14] | Drug uptake [15] | Drug uptake [16] | Activity [17] | Activity [18] | Activity [19] | Activity [20]
1 | COc1cccc(OC)c1-c1cc(C(=O)NC2(C(=O)O)C3CC4CC(C3)CC2C4)nn1-c1ccc(C(=O)N(C)CCCN(C)C)cc1C(C)C (configuration not stated) | 1 nM | 74 nM |  |  |  |  |  |  |  |  |  |  |  |  |  |  |  |  |  | 
2 | COc1cccc(OC)c1-c1cc(C(=O)NC2(C(=O)O)C3CC4CC(C3)CC2C4)nn1-c1ccc(C(=O)N(C)CCCN(C)CCCCc2cn([C@@H]3O[C@H](CO)[C@@H](O)[C@H](O)[C@H]3[18F])nn2)cc1C(C)C (some centres not stated) |  |  | 0.3 | 0.84 % ID/g | 8 | > 98% | Active | 0.74 % ID/g | Stable | > 98% | Not Active | -0.24 | Not Active | Not Active | Not Active | Active |  |  |  | 
3 | COc1cccc(OC)c1-c1cc(C(=O)NC2(C(=O)O)C3CC4CC(C3)CC2C4)nn1-c1ccc(C(=O)N(C)CCCN(C)CCCCc2cn([C@@H]3O[C@H](CO)[C@@H](O)[C@H](O)[C@H]3F)nn2)cc1C(C)C (some centres not stated) | 0.98 nM | 69 nM |  |  |  |  |  |  |  |  |  |  |  |  |  |  | Active | Active | Active | Active
